In ChEMBL document CHEMBL3994605, “Synthesis and biological evaluation of curcumin inspired indole analogues as tubulin polymerization inhibitors” (Eur J Med Chem, 2017):
Active and inactive are the calls of the source. No cut-off for these calls is given here.

Assays:
BT-549 [1] = experiment: Antiproliferative activity against human BT549 cells after 48 hrs by MTT assay; assay type: functional, cell-based; details: BT-549, 48 h
Method in brief: (§1)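 MTT read-out. Cells were seeded at 5 × 10^3 per well in DMEM or RPMI with 10% FBS and grown 24 h at 37 °C in CO2. Compound dilutions in medium, with vehicle control, were then added for 48 h. MTT (0.5 mg/mL in medium) was given for 4 h, formazan was dissolved in DMSO, and A570 was read. IC50 was taken from concentration–response curves as mean ± SD of three experiments run in triplicate.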

A549 = experiment: Antiproliferative activity against human A549 cells after 48 hrs by MTT assay; assay type: functional, cell-based; details: A549, 48 h; method in brief: as §1
MDA-MB-231 [2] = experiment: Antiproliferative activity against human MDA-MB-231 cells after 48 hrs by MTT assay; assay type: functional, cell-based; details: MDA-MB-231, 48 h; method in brief: as §1
4T1 = experiment: Antiproliferative activity against mouse 4T1 cells after 48 hrs by MTT assay; assay type: functional, cell-based; details: 4T1, 48 h; method in brief: as §1
PC-3 [3] = experiment: Antiproliferative activity against human PC3 cells after 48 hrs by MTT assay; assay type: functional, cell-based; details: PC-3, 48 h; method in brief: as §1
DU-145 [4] = experiment: Antiproliferative activity against human DU145 cells after 48 hrs by MTT assay; assay type: functional, cell-based; details: DU-145, 48 h; method in brief: as §1
HGC-27 = experiment: Antiproliferative activity against human HGC27 cells after 48 hrs by MTT assay; assay type: functional, cell-based; details: HGC-27, 48 h; method in brief: as §1
HeLa = experiment: Antiproliferative activity against human HeLa cells after 48 hrs by MTT assay; assay type: functional, cell-based; method in brief: as §1
RWPE-1 = experiment: Antiproliferative activity against human RWPE1 cells after 48 hrs by MTT assay; assay type: cell-based; details: RWPE-1, 48 h; method in brief: as §1
MDA-MB-231 [5] = experiment: Potency index, ratio of curcumin IC50 to compound IC50 for human MDA-MB-231 cells; assay type: functional
BT-549 [6] = experiment: Potency index, ratio of curcumin IC50 to compound IC50 for human BT549 cells; assay type: functional
PC-3 [7] = experiment: Potency index, ratio of curcumin IC50 to compound IC50 for human PC3 cells; assay type: functional
DU-145 [8] = experiment: Potency index, ratio of curcumin IC50 to compound IC50 for human DU145 cells; assay type: functional
Sus scrofa = species: Sus scrofa; experiment: Inhibition of porcine brain tubulin polymerization assessed as reduction in incorporation of fluorescent reporter at 10 uM by fluorescence based assay relative to control
Method in brief: (§2)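 Cell-free mix contained porcine brain tubulin (2 mg/mL) in 80 mM PIPES pH 6.9 with 2.0 mM MgCl2, 0.5 mM EGTA, 1.0 mM GTP and glycerol, with or without compound. Polymerization was tracked as a time-dependent fluorescence rise from reporter incorporation (ex 360, em 440 nm), with nocodazole as positive control. Inhibition was scored versus the untreated control. For IC50, the concentration giving 50% inhibition of assembly was used.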

[9] = Inhibition of porcine brain tubulin polymerization assessed as reduction in incorporation of fluorescent reporter by fluorescence based assay; design: species or system Sus scrofa; method in brief: as §2
PC-3 [10] = experiment: Induction of apoptosis in human PC3 cells assessed as chromatin condensation at 2.5 to 5 uM after 48 hrs by acridine orange/ethidium bromide staining based fluorescence microscopic method; assay type: functional, cell-based
Method in brief: (§3)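 PC-3 cells were plated at 25,000 per well, grown 24 h, then exposed 48 h. Cells were PBS-washed, stained with acridine orange and ethidium bromide ([…]), and imaged immediately by fluorescence microscopy (ex 488, em 550 nm) at 200×.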

PC-3 [11] = experiment: Induction of apoptosis in human PC3 cells assessed as cell membrane blebbing at 2.5 to 5 uM after 48 hrs by acridine orange/ethidium bromide staining based fluorescence microscopic method; assay type: functional; method in brief: as §3
PC-3 [12] = experiment: Induction of apoptosis in human PC3 cells assessed as horse shoe shaped nuclei at 2.5 to 5 uM after 48 hrs by acridine orange/ethidium bromide staining based fluorescence microscopic method; assay type: functional, cell-based; method in brief: as §3
PC-3 [13] = experiment: Induction of apoptosis in human PC3 cells assessed as destructive fragmentation of nuclei at 2.5 to 5 uM after 48 hrs by acridine orange/ethidium bromide staining based fluorescence microscopic method; assay type: functional, cell-based; method in brief: as §3
PC-3 [14] = experiment: Induction of apoptosis in human PC3 cells assessed as nuclear shrinkage at 2.5 to 5 uM after 48 hrs by DAPI staining based fluorescence microscopic method; assay type: functional, cell-based
Method in brief: (§4)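 PC-3 cells were seeded at 25,000 per well and adhered overnight, then exposed 48 h. Cells were fixed in 4% neutral buffered formalin for 20 min and permeabilized with 0.2% Triton X for 5 min. DAPI (1 mg/mL) staining ran 10 min at room temperature, followed by fluorescence microscopy (ex 350, em 460 nm) at 200×.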

PC-3 [15] = experiment: Induction of apoptosis in human PC3 cells assessed as nuclear fragmentation at 2.5 to 5 uM after 48 hrs by DAPI staining based fluorescence microscopic method; assay type: functional, cell-based; method in brief: as §4
PC-3 [16] = experiment: Induction of apoptosis in human PC3 cells assessed as pyknotic nuclei at 2.5 to 5 uM after 48 hrs by DAPI staining based fluorescence microscopic method; assay type: functional, cell-based; method in brief: as §4
PC-3 [17] = experiment: Induction of apoptosis in human PC3 cells assessed as horse shoe shaped nuclei at 2.5 to 5 uM after 48 hrs by DAPI staining based fluorescence microscopic method; assay type: functional, cell-based; method in brief: as §4
PC-3 [18] = experiment: Induction of apoptosis in human PC3 cells assessed as chromatin condensation at 2.5 to 5 uM after 48 hrs by DAPI staining based fluorescence microscopic method; assay type: functional, cell-based; method in brief: as §4
PC-3 [19] = experiment: Induction of mitochondrial membrane potential loss in human PC3 cells assessed as ratio of green to red fluorescence at 5 uM after 24 hrs by JC1 staining based spectrofluorometric method (reference value: 0.103); assay type: functional
PC-3 [20] = experiment: Cell cycle arrest in human PC3 cells assessed as accumulation at subG1 phase at 2.5 uM after 24 hrs by propidium iodide staining based flow cytometry (reference value: 4.29 to 7.23%); assay type: functional
Method in brief: (§5)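 PC-3 cells were seeded at 1 × 10^5 cells/mL, attached 24 h, then treated 24 h. Cells were fixed overnight in 70% ethanol in PBS. Staining used propidium iodide ([…]) with RNase A ([…]) and 0.1% Triton X-100 for 30 min at 37 °C in the dark. About 10,000 events per sample were acquired by flow cytometry.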

PC-3 [21] = experiment: Cell cycle arrest in human PC3 cells assessed as accumulation at G0/G1 phase at 2.5 uM after 24 hrs by propidium iodide staining based flow cytometry (reference value: 65.04 to 76.95%); assay type: functional; method in brief: as §5
PC-3 [22] = experiment: Cell cycle arrest in human PC3 cells assessed as accumulation at S phase at 2.5 uM after 24 hrs by propidium iodide staining based flow cytometry (reference value: 3.3 to 5.58%); assay type: functional; method in brief: as §5
PC-3 [23] = experiment: Cell cycle arrest in human PC3 cells assessed as accumulation at G2/M phase at 2.5 uM after 24 hrs by propidium iodide staining based flow cytometry (reference value: 12.2 to 24.74%); assay type: functional; method in brief: as §5
PC-3 [24] = experiment: Cell cycle arrest in human PC3 cells assessed as accumulation at subG1 phase at 5 uM after 24 hrs by propidium iodide staining based flow cytometry (reference value: 4.29 to 7.23%); assay type: functional; method in brief: as §5
PC-3 [25] = experiment: Cell cycle arrest in human PC3 cells assessed as accumulation at G0/G1 phase at 5 uM after 24 hrs by propidium iodide staining based flow cytometry (reference value: 65.04 to 76.95%); assay type: functional; method in brief: as §5
PC-3 [26] = experiment: Cell cycle arrest in human PC3 cells assessed as accumulation at S phase at 5 uM after 24 hrs by propidium iodide staining based flow cytometry (reference value: 3.3 to 5.58%); assay type: functional; method in brief: as §5
PC-3 [27] = experiment: Cell cycle arrest in human PC3 cells assessed as accumulation at G2/M phase at 5 uM after 24 hrs by propidium iodide staining based flow cytometry (reference value: 12.2 to 24.74%); assay type: functional; method in brief: as §5
PC-3 [28] = experiment: Cell cycle arrest in human PC3 cells assessed as accumulation at subG1 phase at 10 uM after 24 hrs by propidium iodide staining based flow cytometry (reference value: 4.29 to 7.23%); assay type: functional; method in brief: as §5
PC-3 [29] = experiment: Cell cycle arrest in human PC3 cells assessed as accumulation at G0/G1 phase at 10 uM after 24 hrs by propidium iodide staining based flow cytometry (reference value: 65.04 to 76.95%); assay type: functional; method in brief: as §5
PC-3 [30] = experiment: Cell cycle arrest in human PC3 cells assessed as accumulation at S phase at 10 uM after 24 hrs by propidium iodide staining based flow cytometry (reference value: 3.3 to 5.58%); assay type: functional; method in brief: as §5
PC-3 [31] = experiment: Cell cycle arrest in human PC3 cells assessed as accumulation at G2/M phase at 10 uM after 24 hrs by propidium iodide staining based flow cytometry (reference value: 12.2 to 24.74%); assay type: functional; method in brief: as §5

IC50 (BT-549 [1])	IC50 (A549)	IC50 (MDA-MB-231 [2])	IC50 (4T1)	IC50 (PC-3 [3])	IC50 (DU-145 [4])	IC50 (HeLa)	inhibition (Sus scrofa)	IC50 [9]	Structure (SMILES)	IC50 (HGC-27)	IC50 (RWPE-1)	Ratio IC50 (MDA-MB-231 [5])	Ratio IC50 (BT-549 [6])	Ratio IC50 (PC-3 [7])	Ratio IC50 (DU-145 [8])	Activity (PC-3 [10])	Activity (PC-3 [11])	Activity (PC-3 [12])	Activity (PC-3 [13])	Activity (PC-3 [14])	further results
8.72 µM	8.01 µM	11.4 µM	9.79 µM	3.15 µM	8.92 µM	3.31 µM	57.3%	8.81 µM	COc1cc(/C=C/C(=O)/C=C/c2c[nH]c3ccccc23)cc(OC)c1OC	8.65 µM	6.42 µM	1.4	2.8	3.9	3.2	Active	Active	Active	Active	Active	Activity (PC-3 [15]): Active; Activity (PC-3 [16]): Active; Activity (PC-3 [17]): Active; Activity (PC-3 [18]): Active; Ratio (PC-3 [19]): 0.132; Activity (PC-3 [20]): 4.74%; Activity (PC-3 [21]): 58.47%; Activity (PC-3 [22]): 8.94%; Activity (PC-3 [23]): 27.04%; Activity (PC-3 [24]): 3.46%; Activity (PC-3 [25]): 58.52%; Activity (PC-3 [26]): 6.2%; Activity (PC-3 [27]): 29.87%; Activity (PC-3 [28]): 5.99%; Activity (PC-3 [29]): 51.68%; Activity (PC-3 [30]): 10.04%; Activity (PC-3 [31]): 31.42%
8.34 µM	19 µM	6.02 µM	16.1 µM	6.34 µM	7.71 µM	6.59 µM	51.7%	10.2 µM	COc1ccc(OC)c(/C=C/C(=O)/C=C/c2c[nH]c3ccccc23)c1	5.21 µM	18.6 µM	2.6	2.9	1.9	3.7	Active	Active	Active	Active	Active	Activity (PC-3 [15]): Active; Activity (PC-3 [16]): Active; Activity (PC-3 [17]): Active; Activity (PC-3 [18]): Active; Ratio (PC-3 [19]): 0.135; Activity (PC-3 [20]): 0.6%; Activity (PC-3 [21]): 38.65%; Activity (PC-3 [22]): 2.43%; Activity (PC-3 [23]): 57.54%; Activity (PC-3 [24]): 1.31%; Activity (PC-3 [25]): 41.11%; Activity (PC-3 [26]): 1.36%; Activity (PC-3 [27]): 55.93%
